Screening results: PubChem BioAssay, The Scripps Research Institute Molecular Screening Center
TCR CD3 inh: inhibitors of human TCR-CD3 interaction; inhibition, % at 9.4 µM; TAMRA-labeled TCR probe fluorescence, biochemical; 0.37% of 360,000 active; in the data active = inhibition above about 19%;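 note: recombinant mutant TCR 2C K166C tagged with TAMRA read by polarization; 0% = receptor in buffer alone and 100% = receptor with positive control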
mABHD4 FP: inhibitors of mouse ABHD4; AID 720543; 0.54% of 370,000 active; Q8VD66; inhibition, % at 8.92 µM; purified mABHD4, FP-Rh probe fluorescence polarization;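 active = inhibition exceeding the mean over every tested compound plus 3 SD, cut at about 30% in these data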;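 note: 0% = plate median of compound wells and 100% = S159A mutant with DMSO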
Target sequence (Q8VD66 whole entry, looked up): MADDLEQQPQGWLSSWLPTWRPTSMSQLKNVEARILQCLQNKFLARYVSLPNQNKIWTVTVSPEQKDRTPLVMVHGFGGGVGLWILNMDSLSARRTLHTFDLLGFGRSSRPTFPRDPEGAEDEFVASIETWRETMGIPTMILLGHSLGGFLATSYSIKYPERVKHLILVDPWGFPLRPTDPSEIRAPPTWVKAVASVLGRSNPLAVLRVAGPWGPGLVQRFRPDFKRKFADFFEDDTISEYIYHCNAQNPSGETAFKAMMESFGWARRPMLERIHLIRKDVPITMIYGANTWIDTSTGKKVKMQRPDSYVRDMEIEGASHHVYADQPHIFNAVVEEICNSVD
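Test system: mouse ABHD4 enzyme, wild type. Reagent: FP-Rh fluorescent activity-based probe, added after compound pre-incubation. Timing: pre-incubation 45 min, probe exposure 60 min, at 25 °C. Technique: FP readout, ex 525 nm / em 598 nm. Benchmarks: high control S159A mutant with DMSO, low control median of compound wells.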
rCAG binder: r(CAG) repeat RNA binding; TO-PRO-1 dye displacement fluorescence; inhibition, % at 3 µM; 1.3% of 370,000 active;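 active = inhibition above the plate cutoff, the mean of all test compounds on that plate plus 3 SD, cut at about 35% in these data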;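 note: 0% = DMSO alone and 100% = 100 µM mitoxantrone as full dye displacement; higher means more dye released from RNA so lower well fluorescence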
HTRA1 inhibitor: blocks human HTRA1 serine peptidase; inhibition, % at 5.96 µM; recombinant HTRA1, FP-rhodamine activity-based probe, fluorescence polarization; 0.5% of 340,000 active; Q92743; in the data active = inhibition above about 36%;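 note: 0% = enzyme with DMSO and 100% = wells lacking enzyme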
PRMT1 FP inh: blocks human protein arginine methyltransferase 1; 1.3% of 370,000 active; inhibition, % at 2.79 µM; recombinant PRMT1, activity-based probe fluorescence polarization;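 active = inhibition above about 21% made by adding two undisclosed values, limit read from the data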
Target sequence (Q99873 whole entry, looked up): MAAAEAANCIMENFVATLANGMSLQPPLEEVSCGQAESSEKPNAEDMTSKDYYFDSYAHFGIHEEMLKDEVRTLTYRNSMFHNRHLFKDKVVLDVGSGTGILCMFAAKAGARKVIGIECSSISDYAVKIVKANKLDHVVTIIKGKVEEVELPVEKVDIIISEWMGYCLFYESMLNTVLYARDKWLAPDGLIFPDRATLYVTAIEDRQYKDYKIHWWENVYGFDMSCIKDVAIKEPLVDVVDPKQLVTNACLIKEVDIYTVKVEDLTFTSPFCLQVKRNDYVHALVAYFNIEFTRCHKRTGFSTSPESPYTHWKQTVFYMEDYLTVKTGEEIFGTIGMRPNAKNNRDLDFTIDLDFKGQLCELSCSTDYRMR
SIAE inh: inhibitors of human sialic acid acetylesterase SIAE; inhibition, % at 9.66 µM; SIAE FP-Rh probe binding, fluorescence polarization; Q9HAT2; 0.69% of 370,000 active; AID 1053197;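 active = inhibition above a cutoff: mean of compounds within the control limits plus 3 SD of those, cut at about 17% in these data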;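 note: 0% = plate median of compound wells and 100% = probe without SIAE protein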
SIAE confirm: human SIAE inhibition, confirmation; shares compounds with SIAE inh; SIAE FP-Rh activity-based probe, fluorescence polarization; inhibition, % at 9.66 µM; 13% of 2,300 active;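 active = mean inhibition of the replicates above the hit cutoff set in the primary screen, cut at about 17% in these data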;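 note: 0% = SIAE with DMSO and probe and 100% = probe without SIAE; inhibitors lower polarization as more probe stays unbound to SIAE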
* hit, by the source's call; / = no result shown; ! = a repeat was not active. This is a sample that favours compounds with a hit; in the whole collection about 3.5% have one here.

SMILES	TCR CD3 inh	mABHD4 FP	rCAG binder	HTRA1 inhibitor	PRMT1 FP inh	SIAE inh	SIAE confirm
Cc1cccc(NC(=O)CN2CCN(C(=O)C(C)Oc3ccc(C#N)cc3)CC2)c1C (stereo not drawn)	6.0	-1.2	-0.9	2.0	-4.9	20.1*	5.8
COC(=O)C1CN(Cc2ccc(C)cc2)CCS(=O)(=O)N1Cc1cn(Cc2ccc(OC)cc2)nn1 (stereo not drawn)	/	0.7	-1.4	/	-0.9	4.7	/
COc1ccccc1NC(=O)Nc1ccc(NC(=O)c2ccccc2O)cc1	1.2	-15.8	19.3	-11.6	-1.6	51.0*	26.1*
S=c1[nH]nc(-c2n[nH]c3c2CCC3)n1N=Cc1cccs1	/	0.0	4.3	/	7.0	3.6	/
Cc1cccc(C)c1N1C(=O)CC(Sc2ccccc2N)C1=O (stereo not drawn)	-4.2	2.6	5.6	12.2	15.9	-4.5	/
O=C(CN1CCc2onc(-c3ccc(-n4cc(C5=CCCCC5)nn4)cc3)c2C1=O)N1CCOCC1	/	-8.4	2.6	/	3.8	-7.1	/
Cc1cc(Br)cn2c(Cc3ccccc3)c(-c3ccc(Cl)cc3)nc12	1.2	-9.9	10.5	/	-0.9	2.9	/
Cc1ccc(NC(=O)COC(=O)CCc2ccccc2)c(Cl)c1	-1.6	4.6	0.2	-5.6	-0.8	22.5*	1.9
C[C@H]1CCCN1c1cccc2c1S(=O)(=O)N(C1CC1)CCCO2	/	2.6	3.8	/	-0.9	4.9	/
CC(=O)c1ccc(NC(=S)Nc2cccc3ccccc23)cc1	-6.3	14.4	13.6	7.8	2.5	31.7*	1.0
O=S1(=O)c2ccc(Br)cc2OC[C@@H](c2ccccc2)N1Cc1cn(CCC2OCCO2)nn1	/	-4.3	5.2	/	0.3	-2.1	/
NC(=N\N=Cc1ccccc1)/C(N)=N/N=Cc1ccccc1	-5.7	-0.5	-0.5	/	1.9	-1.5	/
CCOC(=O)c1c(C)[nH]sc1=S	1.7	-8.8	-3.6	-0.8	8.8	1.4	/
O=C(Nc1nc2ncccn2c1-c1ccc(F)cc1)C1CC1	/	0.6	-0.5	/	-0.9	6.2	/
Nc1ncnc2c1ncn2[C@@H]1O[C@H](C(=O)NCc2ccc3c(c2)OCO3)[C@@H](O)[C@H]1O	3.7	8.7	4.5	/	0.9	70.9*	76.3*
COc1cccc(NC(=S)N(Cc2ccc(C(=O)O)cc2)Cc2ccc(OC)c(OC)c2)c1	1.1	-4.0	12.2	-16.1	6.5	-6.6	/
Cc1ccc(C2C3CSCC=C3C(C#N)=C(N)C2(C#N)C#N)cc1 (stereo not drawn)	3.8	9.6	14.3	-11.2	18.9	1.8	/
CC(C)(C)c1ccc(/C=C/C(=O)c2ccc(NC3=NCCCS3)cc2)cc1	1.2	3.8	0.8	-55.9	0.4	20.8*	12.4
COc1cc2ncnc(NCCCN3CCOCC3)c2cc1OC	-2.8	-1.2	-1.4	-1.2	-8.2	38.2*	1.5
CC(C)C[C@@H]1NC(=O)[C@H]2C[C@]3(c4ccccc4)c4ccccc4N[C@H]3N2C1=O	/	-4.5	8.4	/	2.4	3.2	/
COCCCNC(=O)C[C@H]1C[C@@]2(C(=O)OC)C(=C[C@H](COCc3ccccc3)O[C@@H]2C)N(Cc2ccc(Cl)cc2Cl)C1=O	/	3.6	6.1	/	-1.3	2.5	/
CCC(=O)Nc1nnc(SCCOC)s1	-5.1	2.1	0.0	4.8	0.9	58.1*	-3.6
N#CC1=C(N)SC(C(=O)c2ccccc2)C1c1cccs1 (stereo not drawn)	-4.7	5.4	5.3	-13.5	10.8	-0.6	/
CSc1nnc(NC(=O)c2ccc3c(c2)OCO3)s1	13.7	5.5	-2.0	-3.0	0.5	0.9	/
O=C(Nc1ccccc1)/C(=C/c1cccnc1)NC(=O)c1ccco1	2.7	5.9	-0.5	2.4	-2.9	20.1*	3.1
SMILES	TCR CD3 inh	mABHD4 FP	rCAG binder	HTRA1 inhibitor	PRMT1 FP inh	SIAE inh	SIAE confirm
O=C(NN=C1CCCC1)c1ccccc1[N+](=O)[O-]	-0.9	2.2	1.7	2.2	1.4	6.3	/
COc1ccc(-c2cc(-c3c(O)c(OC)c4occc4c3OC)[nH]n2)cc1	-1.0	9.5	16.1	13.2	1.8	22.3*	11.5
N#CCSc1nc(Nc2ccc3c(c2)OCO3)c2ccccc2n1	/	/	/	-12.8	/	/	/
O=C1c2ccccc2C(c2nnnn2-c2ccc3c(c2)OCCO3)N1Cc1cccnc1 (stereo not drawn)	1.6	3.0	2.4	/	-1.5	24.8*	0.2
CC1(C)CC(=O)C(C=NCC(N)=O)=C(O)C1	6.8	-3.0	1.0	0.4	-2.5	17.7*	-1.1
CN(C)CC(=O)N[C@H]1C[C@@H]2O[C@H](CO)CC[C@@H]2O[C@@H]1CCc1ccc(-c2ccc(F)cc2)cc1	/	-4.6	4.2	/	6.0	2.5	/
COc1ccc(-n2c(SCC(=O)N(CC(C)C)CC(C)C)nnc2-c2ccncc2)cc1	/	-1.4	-2.5	/	-0.8	-8.5	/
Nc1[nH]c(C(=O)c2ccccc2)c(-c2ccccc2Br)c1C(=O)NCCc1c[nH]c2ccccc12	0.4	18.0	10.9	/	2.2	19.4*	6.6
Cc1[nH]nc2c1C(c1ccc(-c3ccc(Cl)cc3)o1)C(C#N)=C(N)O2 (stereo not drawn)	2.6	3.6	7.0	0.1	2.7	18.0*	-3.3
CC(=O)NC1CCCCN(C(C)C)C1=O (stereo not drawn)	/	3.4	2.1	/	-1.8	-4.9	/
CCc1cc(/C(Cc2ccccn2)=N\O)c(O)cc1O	-8.9	2.8	-2.9	11.3	-1.1	19.4*	21.8*
COc1ccccc1CNC(=O)COC(=O)c1ccc(C)s1	4.8	4.0	-0.2	-3.8	1.8	23.4*	4.1
CC(C)NC(=O)Cn1c(SCC(=O)N2CCCc3ccccc32)nc2ccccc21	5.0	4.5	-6.8	-2.6	0.9	18.0*	0.2
COc1ccc2cc(C(=O)N/N=C/c3cc(OC)c(OC)c(OC)c3)[nH]c2c1	3.2	9.0	1.9	0.4	0.5	27.9*	-9.5
C/C(=N\Nc1nc2ccccc2[nH]1)c1ccc(C)o1	5.9	12.2	2.2	2.1	-0.4	1.2	/
CS(=O)(=O)N(Cc1ccc(C(=O)NCCSCc2ccco2)cc1)c1ccccc1	8.9	0.6	-2.5	-6.2	1.4	18.4*	-2.9
CC(C)(C)c1c(Cl)c(O)c(-c2ccccc2)c(=O)n1-c1ccccc1	-0.3	-3.0	6.1	/	9.9	19.5*	0.0
COc1ccc(CN2C(=O)C(CC(C)C)Nc3ncnc(N4CCN(c5ccccn5)CC4)c32)cc1 (stereo not drawn)	-3.5	-6.8	-0.4	-8.8	-0.7	18.1*	0.2
C[C@H](CO)N1C[C@H](C)[C@H](CN(C)S(=O)(=O)c2ccccc2)Oc2ccc(NC(=O)NC3CCCCC3)cc2CC1=O	-5.2	-7.2	1.5	-2.0	2.2	29.6*	-0.3
Cc1ccc(C2CCC3(CCC(=O)N3CCOC(=O)Nc3ccc(F)cc3)CC2)cc1 (stereo not drawn)	/	-16.4	10.2	/	3.7	18.5*!	-12.0
CC(C)C1Oc2ccccc2N(CC(=O)N2CCOCC2)C1=O (stereo not drawn)	0.9	1.8	-1.7	12.3	1.1	27.2*	-5.0
CCOC(=O)c1c(NC(=O)C2C3C=CC(C3)C2C(=O)O)sc2c1CC(C)(C)OC2 (stereo not drawn)	4.5	1.0	5.7	2.3	-1.3	4.6	/
